Assay results taken from PubChem BioAssay AID743247 (Broad Institute, 2014).
About 300 (0.086%) of roughly 350,000 compounds were called active. The list comes from a sample in which actives are over-represented; it also holds similar structures and randomly drawn compounds. Values without a mark were called inactive.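 Rule for the calls: active = mean inhibition across replicates of 30% or more, regardless of how many single replicates reach that level; inconclusive = mean under 30% yet at least half of replicates reach 30%; inactive = the rest.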

Assay: blockers of fibronectin fibrillogenesis by fibroblasts – AH1F cells, Alexa488-fibronectin fluorescence, plate reader, primary screen (AID 743247);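 note: positive control wells lacked labelled fibronectin entirely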
Settings: Alexa488-fibronectin deposition fluorescence, overnight, at 12.6 µM, hits give high values
Summary of the method: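 Material: AH1F fibroblast monolayer depositing Alexa488-labelled fibronectin into matrix / Amount: 10000 AH1F cells per well / Signal: fluorescence 485/525 nm / Medium: DMEM, 2% serum / Compound: single dose, pinned / Incubation: 1 h cell adhesion before compound, then overnight fibronectin incubation / Reagent: Alexa488-FN, 24 nM final / Read-out: inhibition of fibronectin deposition signal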

Row | Compound | inhibition
1 | C[C@@H]1CC(=O)N[C@H](c2ccccc2)C/C=C\C[C@H](c2ccccc2)NC1=O | -9.6%
2 | C[C@@H]1CN([C@@H](C)CO)C(=O)c2c(c3ccccc3n2C)-c2ccccc2CO[C@H]1CN(C)C(=O)N[C@H](C)c1ccccc1 | -3.56%
3 | CC(=O)N(C)C[C@H]1Oc2ncc(C#Cc3ccc(F)cc3)cc2C(=O)N([C@H](C)CO)C[C@@H]1C | 11.6%
4 | C/C=C/c1ccc2c(c1)O[C@H](CN(C)C(=O)Nc1ccc(OC)cc1)[C@@H](C)CN([C@H](C)CO)S2(=O)=O | 9.72%
5 | CNC[C@H]1Oc2ccc(NC(=O)Nc3ccc(F)cc3)cc2C(=O)N([C@@H](C)CO)C[C@@H]1C | -0.84%
6 | C[C@@H]1CN(C)C(=O)c2cc([N+](=O)[O-])ccc2O[C@@H]1CN(C)C(=O)OC(C)(C)C | -15.7%
7 | CCC(=O)N1CC2(C1)[C@@H](c1ccccc1)[C@H](CO)N2CC1CCOCC1 | -2.08%
8 | CN1C(=O)c2cc(NC(=O)c3cccs3)ccc2OC[C@H]2O[C@@H](CC(=O)NCC3CC3)CC[C@@H]21 | -3.33%
9 | Cc1cccc(-n2ncc3c(=O)[nH]c(SCC(=O)Nc4cc(C)on4)nc32)c1 | -0.734%
10 | O=C1CCC(=O)N[C@H](c2ccccc2)C/C=C\CCN1 | -1.16%
11 | CN(C)c1ccc2c(c1)[C@H]1C[C@H](CC(=O)NCc3ccc(Cl)cc3)O[C@H](CO)[C@H]1O2 | 1.04%
12 | O=C(O)C[C@H]1C=C[C@@H](NC(=O)Nc2cc(F)ccc2F)[C@@H](CO)O1 | -9.56%
13 | O=C(COC(=O)c1ccccc1)Nc1ccccc1Sc1ccccc1 | -7.06%
14 | O=C(C1CCC1)N1CC[C@H]2[C@H](CO)Nc3ccc(-c4cccc(F)c4)cc3[C@H]21 | -4.67%
15 | CC(C)NC(=O)N(C)C[C@@H]1OCCCC[C@H](C)Oc2ccc(NC(=O)Nc3ccccc3)cc2C(=O)N([C@H](C)CO)C[C@@H]1C | 1.11%
16 | CNC[C@H]1Oc2ccccc2CC(=O)N(C)C[C@H]1C | -0.894%
17 | COc1ccc([C@@H]2C/C=C\C[C@@H](c3ccc4c(c3)OCO4)NC(=O)CCC(=O)N2)c(OC)c1 | 8.56%
18 | CCCNC(=O)Nc1ccc2c(c1)C(=O)N(C)[C@H]1CC[C@H](CC(=O)NC3CCC3)O[C@H]1CO2 | -3.4%
19 | O=C(C[C@@H]1CC[C@H](NC(=O)C2CCC2)[C@@H](CO)O1)NC1CCCCC1 | -5.05%
20 | C[C@@H]1CN(C)C(=O)c2cccc(N(C)C)c2O[C@H]1CN(C)S(C)(=O)=O | -2.39%
21 | C[C@H]1CN([C@@H](C)CO)C(=O)c2c(c3ccccc3n2C)-c2ccccc2CO[C@@H]1CN(C)C(=O)Nc1ccnc(N2CCOCC2)c1 | 4.14%
22 | C[C@H](CO)N1C[C@H](C)[C@@H](CN(C)C(=O)Nc2cccc(F)c2)OCc2ccccc2-c2ccccc2C1=O | 6.45%
23 | CC(=O)N(C)C[C@@H]1Oc2ccc(NC(=O)NC(C)C)cc2C(=O)N(C)C[C@H]1C | 0.044%

Row | Compound | inhibition
24 | O=C1N[C@H](c2ccccc2)COCc2cn(nn2)CC[C@H]1Cc1cccc(Cl)c1 | -1.96%
25 | O=C(Nc1cc(S(=O)(=O)N2CCCCC2)ccc1Cl)C1COc2ccccc2O1 (configuration not stated) | 1.13%
26 | CN(C)C(=O)c1ccc(-c2ccc(C3[C@@H]4CN(S(=O)(=O)c5cccc(Cl)c5)C[C@H]3N4)cc2)cc1 (some centres not stated) | -2.13%
27 | CC(C)NC(=O)N[C@@H]1C=C[C@@H](CC(=O)N2CCCCC2)O[C@@H]1CO | -8.74%
28 | COc1cccc(-c2cnc3c(c2)C(=O)N([C@@H](C)CO)C[C@@H](C)[C@@H](CN(C)Cc2ccc(C(=O)O)cc2)O3)c1 | -19.8%
29 | O=C(C[C@@H]1CC[C@@H](NS(=O)(=O)c2ccc(F)cc2)[C@@H](CO)O1)NCCc1ccncc1 | -5.79%
30 | O=C(C[C@@H]1CC[C@@H](NC(=O)Nc2ccc(F)cc2)[C@H](CO)O1)NCCN1CCCC1 | 0.829%
31 | CCCN1[C@H](CO)[C@H](c2ccc(C#CC3CCCCC3)cc2)[C@@H]1CNC(=O)C1CC1 | -11.7%
32 | CN(C)C(=O)C[C@H]1C[C@H]2c3cc(NC(=O)Nc4ccccc4F)ccc3O[C@H]2[C@@H](CO)O1 | -8.8%
33 | CO[C@H]1CN(C)C(=O)c2cc(NC(=O)NC(C)C)ccc2OC[C@@H](C)NC[C@@H]1C | -16.2%
34 | CN(C)C(=O)c1ccc(-c2ccc([C@H]3[C@H](CO)N4C(=O)CN(C(=O)C5CCCC5)C[C@@H]34)cc2)cc1 | 0.201%
35 | CN1C(=O)c2cc(NC(=O)Cc3ccccc3)ccc2OC[C@H]2O[C@H](CC(=O)NCc3ccc(Cl)cc3)CC[C@H]21 | 1.06%
36 | C[C@@H]1CC=CC[C@@H](c2ccccc2)NC(=O)[C@@H](Cc2ccccc2)N(C)C(=O)c2ccccc2O1 (mixture of isomers) | 15.9%
37 | COc1ccc(NC(=O)N2C[C@H](O)COC[C@H]3O[C@@H](CC(=O)N4CCN(C)CC4)CC[C@@H]32)cc1 | -2.89%
38 | CC(C)C#Cc1ccc2c(c1)O[C@@H](CN(C)C(=O)C1CCC1)[C@@H](C)CN([C@@H](C)CO)S2(=O)=O | -2.23%
39 | COc1ccc2c3c([nH]c2c1)[C@@H](CO)N(C)CC31CCN(S(=O)(=O)c2ccc(C)cc2)CC1 | 3.31%
40 | COc1ccc2c3c(n(C)c2c1)[C@H](CO)N(C(C)=O)CC31CN(Cc2ccc(Cl)cc2)C1 | 9.57%
41 | COc1ccc2c3c(n(C)c2c1)[C@H](CO)N(C(=O)c1ccncc1)CC31CCN(CC2CC2)CC1 | -1.91%
42 | CC(C)NC(=O)Nc1cccc2c1O[C@H](CN(C)Cc1ccc3c(c1)OCO3)[C@H](C)CN([C@H](C)CO)C2=O | 7.48%
43 | Cc1ccc(-n2ncc3c(=O)[nH]cnc32)c(C)c1 | -2.15%
44 | CCCNC(=O)Nc1ccc2c(c1)C(=O)N(C)C[C@@H](OC)[C@@H](C)CN(Cc1ccccn1)[C@@H](C)CO2 | 0.86%
45 | CCOC(=O)C1CCCN(Cc2nc(N)nc(Nc3ccc(C)cc3)n2)C1 (configuration not stated) | -4.21%
46 | C[C@H](CO)N1C[C@H](C)[C@H](CN(C)Cc2ccc(C(F)(F)F)cc2)OCCCC[C@H](C)Oc2ccc(NS(=O)(=O)c3ccc(Cl)cc3)cc2C1=O | -21%

Row | Compound | inhibition
47 | C/C(=N/NC(=O)C1COc2ccccc2O1)c1ccco1 (configuration not stated) | -7.65%
48 | CC(C)[C@@H]1COCc2cn(nn2)CC[C@@H](C)C(=O)N1 | -0.112%
49 | CO[C@@H]1CN(C)C(=O)c2cc(NC(=O)C3CC3)ccc2OC[C@@H](C)N(C(=O)NC(C)C)C[C@@H]1C | -0.851%
50 | CCOC(=O)c1cnc(SCc2nc(N)nc(Nc3ccc(OC)cc3)n2)nc1N | 14.2% (active)
51 | COc1cccc(C(=O)Nc2ccc3c(c2)C(=O)N(C)[C@H]2CC[C@@H](CC(=O)N[C@H](C)c4ccccc4)O[C@H]2CO3)c1 | 1.83%
52 | O=C(C1CCC1)N1CC(=O)N2[C@H](CO)[C@H](c3ccc(C#CCc4ccccc4)cc3)[C@@H]2C1 | -13.2%
53 | CCC(=O)N(C)C[C@H]1Oc2ncc(-c3ccc(C)cc3)cc2C(=O)N([C@@H](C)CO)C[C@@H]1C | -13%
54 | C[C@H]1CN(C)C(=O)c2cc(N(C)C)ccc2O[C@H]1CN(C)C(=O)OC(C)(C)C | -2.56%
55 | C[C@H](CO)N1C[C@H](C)[C@@H](CN(C)C(=O)Cc2ccccn2)Oc2cc(-c3cccc(C(=O)N(C)C)c3)ccc2S1(=O)=O | 3.4%
56 | Cc1ccc(CS(=O)(=O)c2ncc(Cl)c(C(=O)Nc3nnc(C)s3)n2)cc1 | 0.254%
57 | COc1ccc2c3c(n(C)c2c1)[C@H](CO)NCC31CN(Cc2cc(F)ccc2F)C1 | -4.09%
58 | C[C@H](CO)N1C[C@H](C)[C@@H](CN(C)C(=O)C2CC2)Oc2ncc(C#CC(C)(C)O)cc2C1=O | -19.9%
59 | COc1ccccc1NC(=O)N[C@H]1C=C[C@@H](CC(=O)N[C@@H](C)c2ccccc2)O[C@@H]1CO | -15.6%
60 | CCCc1cn(CC[C@H]2CC[C@@H](NC(=O)C3CCOCC3)[C@@H](CO)O2)nn1 | 0.091%
61 | CNC[C@@H]1Oc2ccc(NC(C)=O)cc2CC(=O)N(C)C[C@@H]1C | -0.299%
62 | Cc1noc(C)c1S(=O)(=O)N(C)C[C@H]1Oc2ccc(N(C)C)cc2C(=O)N([C@H](C)CO)C[C@@H]1C | -9.54%
63 | CO[C@H]1CN(C)C(=O)c2ccc(NC(C)=O)cc2OC[C@@H](C)N(C(=O)c2ccncc2)C[C@@H]1C | -5.05%
64 | CCc1nc2c(OCCc3cccc(OC)c3)cccn2c1N(C)C(=O)c1ccc(C)cc1 | 30.8% (active)
65 | Cc1cccc(CS(=O)(=O)c2ncc(Cl)c(C(=O)Nc3ccc(F)cc3)n2)c1 | 34.8% (active)
66 | COc1ccc(S(=O)(=O)N(C)C[C@@H]2Oc3ccc(NC(=O)Nc4cccc5ccccc45)cc3C(=O)N([C@H](C)CO)C[C@H]2C)cc1 | 9.82%
67 | O=C(c1cccnc1)N1C[C@H]2[C@@H](c3ccccc31)[C@H](CO)N2C(=O)C1CC1 | 7.1%
